Source: PubChem (several laboratories)
VLA-4 inh – inhibition in a human VLA-4 binding assay; P13612; VLA-4 expressing cells, ligand binding flow cytometry; inhibition, % (about 7 µM as worked out from the volumes in the protocol); 0.2% of 330,000 active; AID 2557; in the data active = inhibition above about 50%
GASC-1 inh – inhibitors of human GASC-1 (JMJD2C) demethylase. inhibition, % at 2.35 µM. AID 2099. Q9H3R0. 0.069% of 330,000 active. GST-JMJD2C(1-420) H3K9me3 demethylation, DELFIA europium;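 active = more than half of a compound's replicate wells show inhibition beyond 50%, single wells judged on their own value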;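 note: signal counts dimethyl H3K9 product captured on neutravidin plate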
p-CIP stab down – p/CIP protein destabilization; decrease of EGFP signal, % at 10 µM; Q05BA5; F442A p/CIP-EGFP cells, EGFP fluorescence, 16 h; 0.01% of 290,000 active; AID 1984;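 active = EGFP signal decrease of at least 30% at 10 µM or well 3 SD below plate mean, unless failing retest; inactive = the rest, including hits failing retest or dose response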
Arrestin-AP2 inh – human beta-arrestin and AP2 interaction inhibition; FITC-arrestin peptide / GST-AP2 beads, flow cytometry; AP2 beta2 appendage carries R879A mutation; AID 504490; inhibition, % at 10 µM; 0.31% of 340,000 active;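 active = inhibition above a set limit, near 3 SD of compounds lacking own fluorescence, cut at about 54% in these data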
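System: GST-tagged AP2 beta2-adaptin appendage (R879A) on 4 µm glutathione beads / Reagent: FITC-arrestin peptide, 50 nM / Detection: HyperCyt-sampled flow cytometry, FL1 channel, ex 488/em 535 nm / Timing: 12 min plus 1 h, RT / Buffer or medium: PBS plus Tween 20 (0.05%) and BSA (0.1%)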
Arr-AP2 CP1 – inhibitors of human beta-arrestin and AP2 interaction | shares compounds with Arrestin-AP2 inh | AID 504908 | 2% of 1,300 active | inhibition, % at 10 µM | GST-AP2 beads, FITC arrestin peptide binding, flow cytometry; GST-fused beta2-adaptin appendage, R879A mutant;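 active = inhibition above a set limit, roughly 3 SD of non-fluorescent compound noise, cut at about 38% in these data; inactive = inhibition at or below that limit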;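 note: loss of bead fluorescence from 50 nM FITC arrestin peptide bound to appendage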
GST GSH counter – GST-GSH bead binding interference, counter-screen | shares compounds with Arrestin-AP2 inh | GST-fluorescein binding to GSH beads, fluorescence | inhibition, % at 10 µM | 2% of 1,300 active | AID 588338;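 active = inhibition above 50%, about 3 SD of the inhibition seen with non-fluorescent compounds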;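 note: fluorescein maleimide labelled GST captured on 4 micron glutathione beads; higher means more loss of bead fluorescence from quenching or blocked binding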
A number is an active result; i = inactive; nt = no result shown. Hits are enriched below; roughly 0.57% of the tested compounds scored in any of these assays.

SMILES	VLA-4 inh	GASC-1 inh	p-CIP stab down	Arrestin-AP2 inh	Arr-AP2 CP1	GST GSH counter
COc1ccc(-n2c(=S)[nH]c3cc(C(=O)NCc4ccc(F)cc4)ccc3c2=O)c(OC)c1	i	i	i	i	nt	nt
Cc1ccc(N2C(=O)C3C4C=CC(C4)C3C2=O)cc1C (stereo not drawn)	i	i	i	i	nt	nt
COc1ccc(C(=O)NC2CCC(O)CC2)cc1S(=O)(=O)NCc1ccc(Cl)cc1 (stereo not drawn)	i	i	nt	80.0	i	i
Cc1ccc(C(CNS(=O)(=O)c2ccccc2)N2CCN(C)CC2)cc1 (stereo not drawn)	i	i	nt	i	nt	nt
O=c1cc(-c2ccccc2O)nc(-c2ccccc2)[nH]1	i	i	nt	i	nt	nt
CC(C)CC(=O)N1CCN(S(=O)(=O)c2ccc(F)cc2)CC1	i	i	i	i	nt	nt
O=C(N/N=C/c1c(O)ccc2ccccc12)Nc1ccccc1	i	i	nt	i	nt	nt
O=C(COc1coc(CN2CCc3ccccc3C2)cc1=O)Nc1ccccc1F	i	i	nt	65.3	i	i
c1ccc2c(c1)c1ccccc1n2CN1CCOCC1	i	i	i	82.6	i	i
O=[N+]([O-])c1ccc(-n2cccc2/C=N/Nc2nc(N3CCCCC3)nc(N3CCCCC3)n2)cc1	i	i	i	nt	nt	nt
C/C(=N\NC(=O)c1ccccc1OCCOc1ccccc1)c1ccccc1F	nt	nt	nt	75.7	i	i
O=C(c1ccc(F)cc1)N1CCCN(c2nc(-c3ccccc3)ns2)CC1	i	i	i	i	nt	nt
CCCC(=O)Nc1cc(C)c(NC(=O)c2cccs2)cn1	i	i	i	i	nt	nt
CCN(CC)c1nc(N)c2c(N)nc3c(c2c1C#N)CC(c1ccccc1)O3 (stereo not drawn)	i	i	i	i	nt	nt
